Experimental data reported in ChEMBL document CHEMBL1157639, “Identification of inhibitors of drug-resistant Candida albicans strains from a library of bicyclic peptidomimetic compounds” (2010).

Experiments:
[1] = biological target: Secreted aspartic protease 2 (Candida albicans) (UniProt P0CS83); test: Inhibition of Candida albicans SAP2 at 20 uM by spectrophotometry relative to pepstatin A
Outline: (§1)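 Sample was mixed with 1% (w/v) BSA substrate in 50 mM sodium citrate, pH 3.2, plus SAP2 protease (1 μg/mL stock solution) and incubated 30 min at 37 °C. The reaction was stopped with 10% TCA, kept 30 min on ice, and centrifuged; supernatant A280 was read. Percent inhibition was taken from ΔOD, with control proteinase minus proteinase plus pepstatin A set as 100%.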

[2] = biological target: Secreted aspartic protease 2 (Candida albicans) (UniProt P0CS83); test: Inhibition of Candida albicans SAP2 at 10 uM by spectrophotometry relative to pepstatin A; outline: as §1
[3] = biological target: Secreted aspartic protease 2 (Candida albicans) (UniProt P0CS83); test: Inhibition of Candida albicans SAP2 at 10 uM by spectrophotometry; outline: as §1
Candida albicans [4] = test: Antifungal activity against pharmacoresistant Candida albicans AIDS68 infected in Wistar rat estrogen-dependent fungal vaginitis model assessed as fungal burden at 10 uM administered intravaginally 48 hrs after fungal infection measured on day 28 after infection; format: functional, Vagina
Outline: (§2)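 Oophorectomized female Wistar rats (80-100 g) got 0.5 mg estradiol benzoate s.c. Six days later they were inoculated intravaginally with >10⁷ YPD-grown yeast cells (28 °C, washed, hemocytometer-counted) in 0.1 mL saline. Treatment was given intravaginally at 1, 24 and 48 h post-challenge. Burden was counted by culturing 100 μL vaginal fluid on Sabouraud-chloramphenicol (50 μg/mL) agar, as CFU/mL ×1000, through day 28.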

Candida albicans [5] = test: Antifungal activity against pharmacoresistant Candida albicans AIDS68 infected in Wistar rat estrogen-dependent fungal vaginitis model assessed as fungal burden at 10 uM administered intravaginally 48 hrs after fungal infection measured on day 21 after infection; format: functional, Vagina; outline: as §2
Candida albicans [6] = test: Antifungal activity against pharmacoresistant Candida albicans AIDS68 infected in Wistar rat estrogen-dependent fungal vaginitis model assessed as fungal burden at 10 uM administered intravaginally 48 hrs after fungal infection measured on day 14 after infection; format: functional, Vagina; outline: as §2
Candida albicans [7] = test: Antifungal activity against pharmacoresistant Candida albicans AIDS68 infected in Wistar rat estrogen-dependent fungal vaginitis model assessed as fungal burden at 10 uM administered intravaginally 48 hrs after fungal infection measured on day 7 after infection; format: functional, Vagina; outline: as §2
Candida albicans [8] = test: Antifungal activity against pharmacoresistant Candida albicans AIDS68 infected in Wistar rat estrogen-dependent fungal vaginitis model assessed as fungal burden at 10 uM administered intravaginally 48 hrs after fungal infection measured on day 5 after infection; format: functional, Vagina; outline: as §2
Candida albicans [9] = test: Antifungal activity against pharmacoresistant Candida albicans AIDS68 infected in Wistar rat estrogen-dependent fungal vaginitis model assessed as fungal burden at 10 uM administered intravaginally 24 hrs after fungal infection measured on day 2 after infection; format: functional, Vagina; outline: as §2
Candida albicans [10] = test: Antifungal activity against pharmacoresistant Candida albicans AIDS68 infected in Wistar rat estrogen-dependent fungal vaginitis model assessed as fungal burden at 10 uM administered intravaginally 1 hr after fungal infection measured on day 1 after infection; format: functional, Vagina; outline: as §2
Candida albicans [11] = test: Antifungal activity against Candida albicans SA40 infected in Wistar rat estrogen-dependent fungal vaginitis model assessed as fungal burden at 10 uM administered intravaginally 48 hrs after fungal infection measured on day 28 after infection; format: functional, Vagina; outline: as §2
Candida albicans [12] = test: Antifungal activity against Candida albicans SA40 infected in Wistar rat estrogen-dependent fungal vaginitis model assessed as fungal burden at 10 uM administered intravaginally 48 hrs after fungal infection measured on day 21 after infection; format: functional, Vagina
Outline: (§3)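 Oophorectomized female Wistar rats (80-100 g), given 0.5 mg estradiol benzoate subcutaneously, were challenged intravaginally six days later with >10⁷ YPD-grown yeast cells in 0.1 mL saline. Compound at 10 μM was instilled intravaginally at 1, 24 and 48 h post-challenge. Vaginal fluid samples (100 μL) were plated on Sabouraud agar with chloramphenicol (50 μg/mL), and burden was expressed as CFU/mL ×1000.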

Candida albicans [13] = test: Antifungal activity against Candida albicans SA40 infected in Wistar rat estrogen-dependent fungal vaginitis model assessed as fungal burden at 10 uM administered intravaginally 48 hrs after fungal infection measured on day 14 after infection; format: functional, Vagina; outline: as §3
Candida albicans [14] = test: Antifungal activity against Candida albicans SA40 infected in Wistar rat estrogen-dependent fungal vaginitis model assessed as fungal burden at 10 uM administered intravaginally 48 hrs after fungal infection measured on day 7 after infection; format: functional, Vagina; outline: as §3
Candida albicans [15] = test: Antifungal activity against Candida albicans SA40 infected in Wistar rat estrogen-dependent fungal vaginitis model assessed as fungal burden at 10 uM administered intravaginally 48 hrs after fungal infection measured on day 5 after infection; format: functional, Vagina; outline: as §3
Candida albicans [16] = test: Antifungal activity against Candida albicans SA40 infected in Wistar rat estrogen-dependent fungal vaginitis model assessed as fungal burden at 10 uM administered intravaginally 24 hrs after fungal infection measured on day 2 after infection; format: functional, Vagina; outline: as §3
Candida albicans [17] = test: Antifungal activity against Candida albicans SA40 infected in Wistar rat estrogen-dependent fungal vaginitis model assessed as fungal burden at 10 uM administered intravaginally 1 hr after fungal infection measured on day 1 after infection; format: functional, Vagina; outline: as §3
Candida albicans [18] = test: Antifungal activity against Candida albicans SA40 infected in Wistar rat estrogen-dependent fungal vaginitis model assessed as fungal burden at 10 uM administered intravaginally 1 hr after fungal infection measured within 1 day of infection; format: functional, Vagina; outline: as §2
[19] = biological target: Secreted aspartic protease 2 (Candida albicans) (UniProt P0CS83); test: Inhibition of Candida albicans SAP2 at 0.2 uM by spectrophotometry relative to pepstatin A; outline: as §1
[20] = biological target: Secreted aspartic protease 2 (Candida albicans) (UniProt P0CS83); test: Inhibition of Candida albicans SAP2 at 0.02 uM by spectrophotometry relative to pepstatin A; outline: as §1
[21] = biological target: Secreted aspartic protease 2 (Candida albicans) (UniProt P0CS83); test: Inhibition of Candida albicans SAP2 at 2 uM by spectrophotometry relative to pepstatin A; outline: as §1
Candida albicans [22] = test: Antifungal activity against pharmacoresistant Candida albicans AIDS68 infected in Wistar rat estrogen-dependent fungal vaginitis model assessed as fungal burden at 10 ug administered intravaginally 48 hrs after fungal infection measured on day 7 after infection; format: functional, Vagina; outline: as §2
Candida albicans [23] = test: Antifungal activity against pharmacoresistant Candida albicans AIDS68 infected in Wistar rat estrogen-dependent fungal vaginitis model assessed as fungal burden at 10 ug administered intravaginally 48 hrs after fungal infection measured on day 5 after infection; format: functional, Vagina; outline: as §2
Candida albicans [24] = test: Antifungal activity against pharmacoresistant Candida albicans AIDS68 infected in Wistar rat estrogen-dependent fungal vaginitis model assessed as fungal burden at 10 ug administered intravaginally 24 hrs after fungal infection measured on day 2 after infection; format: functional, Vagina; outline: as §2
Candida albicans [25] = test: Antifungal activity against pharmacoresistant Candida albicans AIDS68 infected in Wistar rat estrogen-dependent fungal vaginitis model assessed as fungal burden at 10 ug administered intravaginally 1 hr after fungal infection measured on day 1 after infection; format: functional, Vagina; outline: as §2
Candida albicans [26] = test: Antifungal activity against Candida albicans SA40 infected in Wistar rat estrogen-dependent fungal vaginitis model assessed as fungal burden at 10 ug administered intravaginally 48 hrs after fungal infection measured on day 28 after infection; format: functional, Vagina; outline: as §2
Candida albicans [27] = test: Antifungal activity against Candida albicans SA40 infected in Wistar rat estrogen-dependent fungal vaginitis model assessed as fungal burden at 10 ug administered intravaginally 48 hrs after fungal infection measured on day 21 after infection; format: functional, Vagina; outline: as §2
Candida albicans [28] = test: Antifungal activity against Candida albicans SA40 infected in Wistar rat estrogen-dependent fungal vaginitis model assessed as fungal burden at 10 ug administered intravaginally 48 hrs after fungal infection measured on day 14 after infection; format: functional, Vagina; outline: as §2
Candida albicans [29] = test: Antifungal activity against Candida albicans SA40 infected in Wistar rat estrogen-dependent fungal vaginitis model assessed as fungal burden at 10 ug administered intravaginally 48 hrs after fungal infection measured on day 7 after infection; format: functional, Vagina; outline: as §2
Candida albicans [30] = test: Antifungal activity against Candida albicans SA40 infected in Wistar rat estrogen-dependent fungal vaginitis model assessed as fungal burden at 10 ug administered intravaginally 48 hrs after fungal infection measured on day 5 after infection; format: functional, Vagina; outline: as §2
Candida albicans [31] = test: Antifungal activity against Candida albicans SA40 infected in Wistar rat estrogen-dependent fungal vaginitis model assessed as fungal burden at 10 ug administered intravaginally 24 hrs after fungal infection measured on day 2 after infection; format: functional, Vagina; outline: as §2
Candida albicans [32] = test: Antifungal activity against Candida albicans SA40 infected in Wistar rat estrogen-dependent fungal vaginitis model assessed as fungal burden at 10 ug administered intravaginally 1 hr after fungal infection measured on day 1 after infection; format: functional, Vagina; outline: as §2
Candida albicans [33] = test: Antifungal activity against Candida albicans SA40 infected in Wistar rat estrogen-dependent fungal vaginitis model assessed as fungal burden at 10 ug administered intravaginally 1 hr after fungal infection measured within 1 day of infection; format: functional, Vagina; outline: as §2
Candida albicans [34] = test: Antifungal activity against pharmacoresistant Candida albicans AIDS68 infected in Wistar rat estrogen-dependent fungal vaginitis model assessed as fungal burden at 10 ug administered intravaginally 48 hrs after fungal infection measured on day 14 after infection; format: functional, Vagina; outline: as §2
Candida albicans [35] = test: Antifungal activity against pharmacoresistant Candida albicans AIDS68 infected in Wistar rat estrogen-dependent fungal vaginitis model assessed as fungal burden at 10 ug administered intravaginally 48 hrs after fungal infection measured on day 21 after infection; format: functional, Vagina; outline: as §2

Sequence of Secreted aspartic protease 2 (Candida albicans) (P0CS83 57-398 limits assumed): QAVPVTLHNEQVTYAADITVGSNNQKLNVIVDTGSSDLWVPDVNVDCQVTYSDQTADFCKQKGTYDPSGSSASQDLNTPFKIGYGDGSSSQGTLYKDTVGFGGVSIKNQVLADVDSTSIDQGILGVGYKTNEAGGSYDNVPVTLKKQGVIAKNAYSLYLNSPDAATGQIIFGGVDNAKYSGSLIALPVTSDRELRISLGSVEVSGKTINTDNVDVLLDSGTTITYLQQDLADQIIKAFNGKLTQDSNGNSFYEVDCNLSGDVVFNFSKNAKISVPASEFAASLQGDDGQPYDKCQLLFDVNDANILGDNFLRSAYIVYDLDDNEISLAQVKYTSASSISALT

O=C1[C@@H]2O[C@H](CN1Cc1ccccc1)O[C@H]2C(=O)N1CCC[C@H]1CO
inhibition [1]: 48%

O=C([C@@H]1O[C@H]2CN(Cc3ccccc3)C(=O)[C@@H]1O2)N1CCN(CCO)CC1
inhibition [1]: 58% | inhibition [2]: 92% | inhibition [3]: 31%

O=C(N[C@@H](CO)c1ccccc1)[C@@H]1O[C@H]2CN(Cc3ccccc3)C(=O)[C@@H]1O2
inhibition [1]: 31%

O=C(NCCO)[C@@H]1O[C@H]2CN(Cc3ccccc3)C(=O)[C@@H]1O2
inhibition [1]: 71%

O=C([C@@H]1O[C@H]2CN(Cc3ccccc3)C(=O)[C@@H]1O2)N1CCCCC1
Activity (Candida albicans [4]): 0 ×10³ CFU/ml | Activity (Candida albicans [5]): 3.4 ×10³ CFU/ml | Activity (Candida albicans [6]): 12.8 ×10³ CFU/ml | Activity (Candida albicans [7]): 23.2 ×10³ CFU/ml | Activity (Candida albicans [8]): 40.6 ×10³ CFU/ml | Activity (Candida albicans [9]): 62.6 ×10³ CFU/ml | Activity (Candida albicans [10]): 71.8 ×10³ CFU/ml | Activity (Candida albicans [11]): 1.2 ×10³ CFU/ml | Activity (Candida albicans [12]): 8 ×10³ CFU/ml | Activity (Candida albicans [13]): 14.4 ×10³ CFU/ml | Activity (Candida albicans [14]): 30.6 ×10³ CFU/ml | Activity (Candida albicans [15]): 39.2 ×10³ CFU/ml | Activity (Candida albicans [16]): 57.6 ×10³ CFU/ml | Activity (Candida albicans [17]): 70 ×10³ CFU/ml | Activity (Candida albicans [18]): >100 ×10³ CFU/ml | inhibition [19]: 19% | inhibition [20]: 0% | inhibition [1]: 74% | inhibition [21]: 50% | inhibition [2]: 67%

C[C@@H](CO)NC(=O)[C@@H]1O[C@H]2CN(Cc3ccccc3)C(=O)[C@@H]1O2
inhibition [1]: 35%

CCOC(=O)N1CCN(C(=O)[C@@H]2O[C@H]3CN(Cc4ccccc4)C(=O)[C@@H]2O3)CC1
inhibition [1]: 74% | inhibition [2]: 19% | inhibition [3]: 10%

CC(C)C[C@H](CO)NC(=O)[C@@H]1O[C@H]2CN(Cc3ccccc3)C(=O)[C@H]1O2
inhibition [1]: 29%

O=C(NCCCO)[C@@H]1O[C@H]2CN(Cc3ccccc3)C(=O)[C@@H]1O2
inhibition [1]: 23%

CC(C)C[C@@H](CO)NC(=O)[C@H]1OC2CN(Cc3ccccc3)C(=O)C1O2 (single isomer, unassigned)
inhibition [1]: 33%

CC(C)CC(=O)N[C@H](C(=O)N[C@H](C(=O)N[C@@H](CC(C)C)[C@@H](O)CC(=O)N[C@@H](C)C(=O)N[C@@H](CC(C)C)[C@@H](O)CC(=O)O)C(C)C)C(C)C [PEPSTATIN]
Activity (Candida albicans [22]): 30 ×10³ CFU/ml | Activity (Candida albicans [23]): 37.2 ×10³ CFU/ml | Activity (Candida albicans [24]): 52 ×10³ CFU/ml | Activity (Candida albicans [25]): 58.4 ×10³ CFU/ml | Activity (Candida albicans [26]): 0 ×10³ CFU/ml | Activity (Candida albicans [27]): 5 ×10³ CFU/ml | Activity (Candida albicans [28]): 9.4 ×10³ CFU/ml | Activity (Candida albicans [29]): 28 ×10³ CFU/ml | Activity (Candida albicans [30]): 32.4 ×10³ CFU/ml | Activity (Candida albicans [31]): 51 ×10³ CFU/ml | Activity (Candida albicans [32]): 56.8 ×10³ CFU/ml | Activity (Candida albicans [33]): >100 ×10³ CFU/ml | Activity (Candida albicans [34]): 19.8 ×10³ CFU/ml | Activity (Candida albicans [35]): 3.8 ×10³ CFU/ml

CC(C)C[C@H](CO)NC(=O)[C@H]1O[C@@H]2CN(Cc3ccccc3)C(=O)[C@@H]1O2
inhibition [1]: 60%
